High-throughput results: PubChem, several laboratories
An excerpt weighted towards active compounds, which were near 3.3% of everything screened.
PMI act satM6P: increases human PMI activity with near-saturating mannose 6-phosphate. P34949. coupled PMI enzyme assay, resazurin fluorescence, 20 min; active compounds read high; 1 = untreated enzyme, 0 = substrate-free blank. activation factor at 20 µM. actives 0.34% (n = 190,000);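 active means activation factor of 2 or more at 20 µM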
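Material: human phosphomannose isomerase with PGI, G6PDH, diaphorase coupling enzymes. Quantity: 15 ng/mL PMI. Medium: HEPES pH 7.4 buffer with MgCl2 and Tween-20. Reagent: Near-saturating mannose-6-phosphate, 1.0 mM. Compound: 20 µM single dose. Times: enzyme reaction with compound 20 min at room temperature. Detection: resorufin fluorescence at Ex 544/Em 590 nm.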
PMI activator: activators of human phosphomannose isomerase | purified human PMI, coupled resazurin fluorescence, 20 min; active compounds read high; 1 = vehicle control, 0 substrate-free wells | activation factor at 20 µM | actives 0.005% (n = 190,000) | P34949;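 active means activation factor of 2 or more at 20 µM, relative to plate controls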
KCC2 mod: modulators of human KCC2 chloride dependent transport; AID 1456; Q9H2X9; KCC2 cells, thallium flux FluoZin-2 fluorescence; B-score of Tl+ flux slope (higher = more flux/activation; lower = inhibition) at 10 µM; actives 2.2% (n = 190,000);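 active means thallium flux slope and its plate-corrected score both differing from the plate sample mean at a set confidence after two filtering rounds, in either direction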;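 further: slope of fluorescence scaled to starting intensity during 10 to 20 s after thallium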
Target sequence (Q9H2X9 whole entry, looked up): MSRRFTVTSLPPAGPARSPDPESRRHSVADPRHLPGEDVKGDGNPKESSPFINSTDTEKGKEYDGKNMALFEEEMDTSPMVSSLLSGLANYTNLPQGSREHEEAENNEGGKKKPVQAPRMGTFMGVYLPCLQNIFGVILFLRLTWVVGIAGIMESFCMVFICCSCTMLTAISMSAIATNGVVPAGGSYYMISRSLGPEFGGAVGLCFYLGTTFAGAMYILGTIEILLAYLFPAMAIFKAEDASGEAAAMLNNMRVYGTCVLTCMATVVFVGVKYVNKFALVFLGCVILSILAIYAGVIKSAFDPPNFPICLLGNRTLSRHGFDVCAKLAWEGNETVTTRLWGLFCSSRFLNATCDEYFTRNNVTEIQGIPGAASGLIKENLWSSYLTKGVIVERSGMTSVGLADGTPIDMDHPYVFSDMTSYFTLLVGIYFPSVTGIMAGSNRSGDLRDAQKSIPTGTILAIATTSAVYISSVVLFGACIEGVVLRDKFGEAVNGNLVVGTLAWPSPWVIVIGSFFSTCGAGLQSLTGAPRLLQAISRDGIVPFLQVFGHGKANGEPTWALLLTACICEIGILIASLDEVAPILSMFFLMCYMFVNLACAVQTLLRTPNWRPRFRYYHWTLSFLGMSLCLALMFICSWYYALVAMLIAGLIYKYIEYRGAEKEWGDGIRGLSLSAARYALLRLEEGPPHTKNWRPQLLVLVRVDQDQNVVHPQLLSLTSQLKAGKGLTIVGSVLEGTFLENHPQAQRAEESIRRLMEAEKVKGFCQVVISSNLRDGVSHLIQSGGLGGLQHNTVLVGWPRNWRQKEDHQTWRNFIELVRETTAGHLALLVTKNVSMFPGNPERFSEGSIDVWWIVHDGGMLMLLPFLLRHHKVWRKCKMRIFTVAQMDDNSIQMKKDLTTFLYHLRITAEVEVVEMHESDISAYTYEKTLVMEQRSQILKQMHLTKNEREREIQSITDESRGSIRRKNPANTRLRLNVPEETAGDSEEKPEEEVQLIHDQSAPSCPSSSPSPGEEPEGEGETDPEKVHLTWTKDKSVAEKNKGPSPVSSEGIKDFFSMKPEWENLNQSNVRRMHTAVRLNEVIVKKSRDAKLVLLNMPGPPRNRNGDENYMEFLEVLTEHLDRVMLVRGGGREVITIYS
ABCB1 inh: human ABCB1 inhibition, ABCG2 as counter-screen; AID 1326; CCRF-Adr cells, JC-1 efflux, flow cytometry; inhibition, % at 6.6 µM; actives 0.067% (n = 190,000); in the data active means inhibition above about 40%;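 further: 0% = vehicle and 100% = reference inhibitor; higher value means more JC-1 retained so stronger ABCB1 efflux block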
ABCG2 block: blocks JC-1 efflux by human ABCG2 transporter. IgMXP3 cells, flow cytometry. Q9UNQ0. actives 0.1% (n = 190,000). inhibition, % at 6.6 µM;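 active means inhibition above 80%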;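 further: 0% = DMSO and 100% = nicardipine control wells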
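material = IgMXP3 (ABCG2) plus far-red-tagged CCRF-Adr (ABCB1) cells | amount = 3 million cells/mL, equal mix of both lines | also added = JC-1 transporter substrate | dosing = one concentration, 6.6 µM final | schedule = 10 min at 25 °C | measured by = flow cytometric JC-1 green MFI at 530 nm | read-out basis = percent efflux inhibition, scaled nicardipine 100% to DMSO 0%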
ROMK primary: human ROMK K+ channel modulation, primary screen. P48048. Tet-inducible ROMK, thallium flux fluorescence; actives lie on both sides. B-score at 10 µM. actives 2% (n = 130,000). AID 1918;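 active means signal ratio slope over the read window, or its plate-corrected B-score, at least 3 SD from the plate mean, either direction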;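 further: B-score of the F/F0 ratio slope over 7 to 12 s after thallium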
KCC2 sec1: confirmation of human KCC2 transport modulators; HEK293-KCC2, thallium flux, FluoZin2 fluorescence; active compounds read high; normalised thallium flux (F/F0 slope) at 10 µM; actives 15% (n = 3,700); shares compounds with KCC2 mod;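 active means thallium flux slope above the same plate's solvent-only control mean plus 3 SD; inconclusive means the two replicate wells disagree; inactive means no significant difference from solvent-only control wells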
KCC2 bumet counter: thallium flux persisting under bumetanide in KCC2 cells, counter-screen secondary assay; shares compounds with KCC2 mod; HEK293-KCC2 + bumetanide/ouabain, thallium flux FluoZin2; active compounds read high; normalized thallium flux at 10 µM; actives 49% (n = 3,700);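 active means thallium entry rate above the same plate's blocked-transporter control wells by more than 3 SD; inconclusive means the two repeat wells disagree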;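 further: raw slope of fluorescence over initial fluorescence between 10 and 20 s after thallium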
KCC2 secondary2: KCC2 (human) modulation, second secondary assay; shares compounds with KCC2 mod; HEK293-KCC2, thallium flux FluoZin2 fluorescence; actives lie on both sides; F/F0 rise rate, 10–20 s post-thallium; normalized thallium flux at 10 µM; actives 23% (n = 3,700);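 active means thallium flux slope more than 3 SD above or below the plate's solvent-only control mean, mostly below; inconclusive means the two repeat wells disagreed; inactive means no significant shift from solvent-only controls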;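 further: raw slope with 0.1% DMSO as baseline and bumetanide as block control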
HEK counter1: counter-screen for KCC2 modulators: effect in parental HEK293 cells | shares compounds with KCC2 mod | thallium flux FluoZin2, ouabain; baseline-ratio fluorescence slope, 10–20 s after thallium | thallium flux rate (normalised fluorescence) at 10 µM | AID 1716 | actives 46% (n = 3,700);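 active means thallium flux rate significantly above the same plate's solvent-only control wells, beyond their mean plus 3 SD; inconclusive means the two replicate wells gave conflicting results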
KCC2 retest ouab: KCC2 (human) modulation, ouabain retest | shares compounds with KCC2 mod | raw Tl+ flux slope (below DMSO = inhibition, above = activation) at 10 µM | actives 48% (n = 3,700) | AID 1717 | HEK293-KCC2, thallium flux FluoZin2 fluorescence; bidirectional: low = inhibitor, high = activator;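 active means thallium flux slope beyond 3 SD from same-plate DMSO control mean in most replicates, usually higher, sometimes lower; inconclusive means repeat tests gave conflicting results; inactive means no significant difference from controls in most replicates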;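 further: slope of initial-normalized fluorescence between seconds 10 and 20 after thallium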
HEK293 Tl flux2: acts in parental HEK cells, second KCC2 counter-screen. shares compounds with KCC2 mod. HEK293 parental, thallium flux FluoZin-2 fluorescence slope. thallium flux slope at 10 µM. actives 33% (n = 3,700). AID 1718;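 active means thallium flux slope above the same plate's solvent-control mean plus 3 SD in both duplicate wells; inconclusive means duplicate wells that disagreed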;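 further: run without ouabain in cells lacking the KCC2 cotransporter; slope of fluorescence scaled to its starting value between 10 and 20 s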
Numbers without * were called inactive.

Results for N/C(=N\O)c1ccc(N2CCN(c3ncccc3C(F)(F)F)CC2)nc1 ?
KCC2 mod: -1.89

What do the screens show for `O=c1cc(/N=C/c2coc3cc(Br)ccc3c2=O)[nH]c(=S)[nH]1`?
KCC2 mod: 9.52*; KCC2 sec1: 0.0139*; KCC2 bumet counter: 0.0446*; KCC2 secondary2: 0.0343; HEK counter1: 0.00886*; KCC2 retest ouab: 0.0259; HEK293 Tl flux2: 0.0109

Results for CC(C)n1nnnc1-c1cc(Cl)cc(Cl)c1 ?
PMI act satM6P: 0.9; PMI activator: 0.9; KCC2 mod: 3.39*; ABCB1 inh: 2.4; ABCG2 block: 9.5; ROMK primary: 0.0766; KCC2 sec1: 0.0169; KCC2 bumet counter: 0.00527; KCC2 secondary2: 0.03; HEK counter1: 0.00745; KCC2 retest ouab: 0.0167; HEK293 Tl flux2: 0.0102

What do the screens show for `O=C(CNC(=S)NC(=O)c1ccc(Br)o1)c1ccccc1`?
PMI act satM6P: 1.1; PMI activator: 1.1; KCC2 mod: 5.66*; ABCB1 inh: -0.3; ABCG2 block: -0.5; ROMK primary: 1.08; KCC2 sec1: 0.0138*; KCC2 bumet counter: 0.047*; KCC2 secondary2: 0.034; HEK counter1: 0.0408*; KCC2 retest ouab: 0.0374*; HEK293 Tl flux2: 0.0159*

How did O=C(Nc1cccc2ccccc12)OCc1cncs1 do in these assays?
PMI act satM6P: 1; PMI activator: 1; KCC2 mod: -1.44; ABCB1 inh: -0.5; ABCG2 block: 8.2; ROMK primary: -0.0451

Results for O=[N+]([O-])c1ccccc1/C=C/C=N/n1c(-c2ccc(Cl)cc2)n[nH]c1=S ?
PMI act satM6P: 1.2; PMI activator: 1.3; KCC2 mod: 3.62*; ABCB1 inh: -0.4; ABCG2 block: -0.7; KCC2 sec1: 0.00749; KCC2 bumet counter: 0.00917*; KCC2 secondary2: 0.0333; HEK counter1: 0.0103*; KCC2 retest ouab: inconclusive; HEK293 Tl flux2: 0.0123*

How did CCSc1n[nH]c2nc3c(c(=O)n12)C1(CCCC1)Cc1ccccc1-3 do in these assays?
PMI act satM6P: 1.3; PMI activator: 1.1; KCC2 mod: -0.836; ABCB1 inh: 0.0; ABCG2 block: 0.5

What do the screens show for `S=c1[nH]nc(Cc2c[nH]c3ccccc23)o1`?
PMI act satM6P: 1; PMI activator: 1; KCC2 mod: -5.52*; ABCB1 inh: -1.3; ABCG2 block: -1.0; KCC2 sec1: 0.00831; KCC2 bumet counter: 0.00568; KCC2 secondary2: 0.0229*; HEK counter1: 0.0068; KCC2 retest ouab: 0.0114*; HEK293 Tl flux2: 0.00943

Results for COc1cc(NC(=O)C2CCCN2C(=O)OCc2ccccc2)cc(OC)c1 (centres undefined) ?
PMI act satM6P: 0.9; PMI activator: 0.9; KCC2 mod: 0.189; ABCB1 inh: 0.5; ABCG2 block: 1.4; ROMK primary: -0.237

What do the screens show for `O=C(CCCSc1nc2sc3c(c2c(=O)[nH]1)CCC3)NCCO`?
PMI act satM6P: 0.9; PMI activator: 1; KCC2 mod: -4.18*; ABCB1 inh: 0.1; ABCG2 block: 0.3; KCC2 sec1: 0.0146; KCC2 bumet counter: 0.00471; KCC2 secondary2: 0.0282; HEK counter1: 0.00726; KCC2 retest ouab: 0.0165; HEK293 Tl flux2: 0.00977

Results for Cc1ccc(C)c(N=Nc2ccc(O)c3ncccc23)c1 ?
PMI act satM6P: 0.5; PMI activator: 1; KCC2 mod: 13*; ABCB1 inh: 0.1; ABCG2 block: 0.6; KCC2 sec1: inconclusive; KCC2 bumet counter: 0.0118*; KCC2 secondary2: 0.0321; HEK counter1: 0.0105*; KCC2 retest ouab: 0.032*; HEK293 Tl flux2: inconclusive

Results for O=c1cc(N2CCC(Cc3ccccc3)CC2)[nH]c(=O)n1C1CCCCC1 ?
PMI act satM6P: 0.9; PMI activator: 1; ABCB1 inh: 0.9; ABCG2 block: 4.6; ROMK primary: 0.554

Results for Cc1nc(-c2ccccc2)sc1C1(C)CC(c2cccc([N+](=O)[O-])c2)=NO1 (centres undefined) ?
KCC2 mod: -0.0835

What do the screens show for `CCS(=O)(=O)c1ccc(OC)c(N=Nc2ccc(O)c3ncccc23)c1`?
PMI act satM6P: 0.8; PMI activator: 1; KCC2 mod: 0.509; ABCB1 inh: -0.3; ABCG2 block: 4.1; ROMK primary: 1.24

What do the screens show for `CCn1c(SCC(=O)Nc2ccc3c(c2)OCO3)nc2c(c1=O)SC(C)C2` (centres undefined)?
PMI act satM6P: 1; PMI activator: 0.9; KCC2 mod: -1.4; ABCB1 inh: 1.2; ABCG2 block: 9.2

How did CCN1C(=O)S/C(=C/c2ccc(Sc3nc4ccccc4[nH]3)o2)C1=O do in these assays?
PMI act satM6P: 0.8; PMI activator: 0.4; KCC2 mod: 0.576; ABCB1 inh: 1.2; ABCG2 block: 5.1

What do the screens show for `O=C(Nc1nc2c(Br)cc(Br)cc2c(=O)s1)c1ccco1`?
KCC2 mod: 17*; ROMK primary: 1.51; KCC2 sec1: 0.0268*; KCC2 bumet counter: 0.03*; KCC2 secondary2: 0.0324; HEK counter1: 0.0397*; KCC2 retest ouab: 0.032*; HEK293 Tl flux2: 0.0132*

Results for CCc1ccc2[nH]c3nc(SCC(=O)NNC(=O)c4ccc(C(C)(C)C)cc4)nnc3c2c1 ?
PMI act satM6P: 1; PMI activator: 1.1; ABCB1 inh: 0.0; ABCG2 block: 0.1

Results for CC(C)CCNC(=O)CCc1nnc(Cc2c[nH]c3ccccc23)o1 ?
PMI act satM6P: 0.9; PMI activator: 0.8; KCC2 mod: -1.26; ABCB1 inh: 0.1; ABCG2 block: 4.7; ROMK primary: -0.248
